Where a chain is given by its changes, count along the chain named. Read-outs that look alike come from different tables or passages of the source.
What was measured:
[1] = target: T1, EphA3 kinase domain (wild-type) (Homo sapiens, UniProt P29320); experiment: ADP-Quest kinase assay, wild-type EphA3 kinase domain; type: biochemical; conditions: for kcat/Km / kcat: 200 µM ATP, room temperature, ADP-Quest; for kcat: ± SD from two independent experiments, in duplicate
T1 sequence (P29320 621-882 limits assumed): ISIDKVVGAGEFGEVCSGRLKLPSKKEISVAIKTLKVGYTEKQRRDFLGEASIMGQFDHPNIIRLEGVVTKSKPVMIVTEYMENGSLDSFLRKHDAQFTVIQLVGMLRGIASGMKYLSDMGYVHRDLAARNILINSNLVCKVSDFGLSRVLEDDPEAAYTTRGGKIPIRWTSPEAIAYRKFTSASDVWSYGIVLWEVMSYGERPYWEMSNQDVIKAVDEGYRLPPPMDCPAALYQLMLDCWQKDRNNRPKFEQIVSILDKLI
Summary of the method: (§1)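 EphA3 kinase domain, wild-type or point mutant made by site-directed mutagenesis, expressed in E. coli BL21 Gold (DE3). His-tag purified, thrombin-cleaved, gel-filtered, then autophosphorylated with 10 mM each ATP and MgCl2; free nucleotide removed by anion exchange. ADP-Quest fluorescence (ex 530/em 590 nm) at room temperature. Peptide 1–4000 µM, ATP 200 µM, enzyme 10 nM–5 µM. Duplicates, background-ADP corrected. Km/Vmax from Michaelis–Menten fit; SD from two independent experiments.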

[2] = target: T2, EphA3(K785E) (Homo sapiens, UniProt P29320, K785E); experiment: ADP-Quest kinase assay, EphA3 K785E mutant; type: biochemical
T2 sequence (P29320 577-947 K785E limits assumed): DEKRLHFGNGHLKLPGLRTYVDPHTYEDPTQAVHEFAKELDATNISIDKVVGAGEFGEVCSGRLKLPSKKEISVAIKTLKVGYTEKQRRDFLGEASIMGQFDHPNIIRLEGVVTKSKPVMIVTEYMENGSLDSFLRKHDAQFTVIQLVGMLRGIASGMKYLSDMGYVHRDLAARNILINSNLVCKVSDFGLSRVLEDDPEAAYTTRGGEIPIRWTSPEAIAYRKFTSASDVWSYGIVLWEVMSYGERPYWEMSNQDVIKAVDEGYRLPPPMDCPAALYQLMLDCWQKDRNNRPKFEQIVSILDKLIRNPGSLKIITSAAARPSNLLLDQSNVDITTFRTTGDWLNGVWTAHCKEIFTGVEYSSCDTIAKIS
Summary of the method: as §1

[3] = target: T3, EphA3(N830A) (Homo sapiens, UniProt P29320, N830A); experiment: ADP-Quest kinase assay, EphA3 N830A mutant; type: biochemical; conditions: for kcat/Km / Km / kcat: 200 µM ATP, room temperature, ADP-Quest; for Km / kcat: peptide 1 to 4000 µM, ± SD from two independent experiments, in duplicate
T3 sequence (P29320 621-882 N830A limits assumed): T1 sequence (P29320 621-882 limits assumed) with N210A
Summary of the method: as §1

[4] = tested on: EphA3 kinase domain; conditions: juxtamembrane peptide, ref [20], cited from earlier work
[5] = Aqueous solubility of peptide; type: physicochemical; conditions: aqueous buffer
[6] = target: T4, EphB2 (Homo sapiens, UniProt P29323); experiment: Isoform specificity of EPHOPT, EphB2; type: biochemical; conditions: in words; EphB2, non-arginine at position 782
T4 sequence (P29323 621-884 limits assumed): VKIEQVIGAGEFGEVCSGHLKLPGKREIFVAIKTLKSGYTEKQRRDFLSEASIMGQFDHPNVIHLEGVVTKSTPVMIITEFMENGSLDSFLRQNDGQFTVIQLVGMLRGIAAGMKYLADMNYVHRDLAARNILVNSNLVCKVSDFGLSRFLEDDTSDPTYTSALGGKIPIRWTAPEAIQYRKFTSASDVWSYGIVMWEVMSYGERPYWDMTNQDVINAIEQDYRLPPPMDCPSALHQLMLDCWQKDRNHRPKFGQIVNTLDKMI
Summary of the method: (§2)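 Each kinase prepared by target. EphA5, EphA7 and EphB3 were autophosphorylated with 10 mM each ATP and MgCl2, then freed of nucleotide by anion exchange. EphB2 and EphB4 were bought in active form and used unmodified. ADP-Quest fluorescence read-out (ex 530/em 590 nm) at room temperature. Peptide substrate 1–4000 µM, ATP 200 µM, enzyme 10 nM–5 µM. Duplicates, background-corrected. Kinetic constants from Michaelis–Menten fit.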

[7] = target: T5, EphB4 (Homo sapiens, UniProt P54760); experiment: Isoform specificity of EPHOPT, EphB4; type: biochemical; conditions: in words; EphB4, non-arginine at position 782
T5 sequence (P54760 615-899 limits assumed): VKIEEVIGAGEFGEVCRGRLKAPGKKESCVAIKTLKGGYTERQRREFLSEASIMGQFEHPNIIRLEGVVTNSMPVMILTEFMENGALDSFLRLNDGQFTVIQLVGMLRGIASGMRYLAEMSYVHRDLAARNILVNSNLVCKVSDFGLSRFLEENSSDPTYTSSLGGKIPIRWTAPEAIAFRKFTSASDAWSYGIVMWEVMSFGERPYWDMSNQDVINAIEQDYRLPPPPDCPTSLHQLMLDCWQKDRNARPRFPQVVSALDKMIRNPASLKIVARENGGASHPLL
Summary of the method: as §2

[8] = target: T6, EphB3 (Homo sapiens, UniProt P54753); experiment: Isoform specificity of EPHOPT, EphB3; type: biochemical; conditions: in words
T6 sequence (P54753 633-896 limits assumed): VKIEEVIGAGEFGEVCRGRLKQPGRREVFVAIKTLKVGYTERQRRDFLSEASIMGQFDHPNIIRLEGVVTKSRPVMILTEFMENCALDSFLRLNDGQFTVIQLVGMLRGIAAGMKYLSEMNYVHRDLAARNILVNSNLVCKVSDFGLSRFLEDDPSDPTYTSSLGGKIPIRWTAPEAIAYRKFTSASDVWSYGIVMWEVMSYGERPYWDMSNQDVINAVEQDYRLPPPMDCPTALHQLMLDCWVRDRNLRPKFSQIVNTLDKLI
Summary of the method: as §2

[9] = tested on: EphA5, EphA7, EphB3, EphB4, EphB2 (relative to EphA3); experiment: Isoform specificity of EPHOPT, other EPH kinase domains; type: biochemical
Summary of the method: as §2

[10] = target: T7, EphA7 (Homo sapiens, UniProt Q15375); experiment: Isoform specificity of EPHOPT, EphA7; type: biochemical; conditions: in words; EphA7, non-arginine at position 782
T7 sequence (Q15375 633-894 limits assumed): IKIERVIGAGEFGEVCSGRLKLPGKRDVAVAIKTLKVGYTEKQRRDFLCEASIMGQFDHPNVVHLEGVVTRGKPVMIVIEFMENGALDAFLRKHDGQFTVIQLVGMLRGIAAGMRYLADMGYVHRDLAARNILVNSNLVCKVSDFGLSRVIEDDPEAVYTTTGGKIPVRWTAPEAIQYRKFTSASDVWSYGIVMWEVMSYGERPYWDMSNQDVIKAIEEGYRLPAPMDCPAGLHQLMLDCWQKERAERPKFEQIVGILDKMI
Summary of the method: as §2

[11] = EphA3(K785E), 200 µM ATP, room temperature, ADP-Quest, ± SD from two independent experiments, in duplicate
[12] = EphA3 K785E mutant, 200 µM ATP, room temperature, ADP-Quest
[13] = EphA3 K785E mutant, peptide 1 to 4000 µM, 200 µM ATP, room temperature, ADP-Quest, ± SD from two independent experiments, in duplicate
[14] = EphA3(N830A) relative to wild-type
[15] = relative to juxtamembrane peptide

KQWDNYEKIW [OPTYK]
kcat/Km [1]: 34270 M⁻¹ s⁻¹ | kcat ([1]; peptide 1 to 4000 µM): 220 ± 27 min⁻¹

KQWDNYEFIW [OPTYF]
kcat/Km ([2]; EphA3(K785E), 200 µM ATP, room temperature, ADP-Quest): 0.155 µM/min | kcat [2, 11]: 0.383 ± 0.13 s⁻¹ | kcat/Km [2, 12]: 2580 M⁻¹ s⁻¹ | kcat [2, 13]: 0.383 ± 0.13 s⁻¹ | weaker affinity (relative to EPHOPT) ([3]; EphA3(N830A), OPTYF versus EPHOPT): 5 -fold | kcat/Km ([3]; EphA3 N830A mutant): 3280 M⁻¹ s⁻¹ | Km ([3]; EphA3 N830A mutant): 152 ± 35 µM | kcat ([3]; EphA3 N830A mutant): 0.5 ± 0.0233 s⁻¹ | kcat/Km [1]: 233880 M⁻¹ s⁻¹ | kcat [1]: 421 ± 30 min⁻¹ | kcat ([1]; peptide 1 to 4000 µM): 421 ± 30 min⁻¹ | relative change in Km ([1]; relative to EPHOPT): ~ 2 -fold | relative change in kcat ([1]; relative to EPHOPT): ~ 2 -fold

D^598PHTYEDPTQ^606 [juxtamembrane EphA3 peptide]
Km ([4]; EphA3 kinase domain): 1000 ± 20 µM | catalytic efficiency ([4]; EphA3 kinase domain): 200 min⁻¹ mM⁻¹ | kcat ([4]; EphA3 kinase domain): 199 ± 9 min⁻¹ | kcat ([4]; quoted for comparison with EPHOPT): 199 per minute

KQWDNYEpYIW [EPHOPT]
solubility [5]: ≥ 100000 µM | decrease in catalytic efficiency ([2]; EphA3(K785E) relative to wild-type): 260 -fold | negative effect on Km ([2]; EphA3(K785E) relative to wild-type enzyme): about an order of magnitude | kcat [2, 11]: 0.567 ± 0.012 s⁻¹ | kcat/Km [2, 12]: 3020 M⁻¹ s⁻¹ | Km [2, 13]: 188 ± 64 µM | kcat [2, 13]: 0.567 ± 0.012 s⁻¹ | decrease in catalytic efficiency [3, 14]: more than one order of magnitude decrease | decrease in kcat/Km [3, 14]: 56 -fold | kcat/Km ([3]; EphA3(N830A)): 0.835 µM/min | kcat/Km ([3]; EphA3 N830A mutant): 13900 M⁻¹ s⁻¹ | Km ([3]; EphA3 N830A mutant): 39.5 ± 0.7 µM | kcat ([3]; EphA3 N830A mutant): 0.55 ± 0.0233 s⁻¹ | catalytic efficiency (EphB2) [6]: lower catalytic efficiencies | kcat/Km [1]: 787030 M⁻¹ s⁻¹ | kcat [1]: 850 ± 44 per minute | kcat ([1]; peptide 1 to 4000 µM): 850 ± 44 min⁻¹ | drop in Km [1, 15]: almost two orders of magnitude | increase in catalytic efficiency [1, 15]: over 200 -fold | increase in kcat [1, 15]: 4 -fold | catalytic efficiency (EphB4) [7]: lower catalytic efficiencies | catalytic efficiency of EphB3 relative to EphA5 [8]: nearly as efficient as EphA5 | substrate affinity at EphB3 relative to EphA3 [8]: nearly identical substrate affinity as EphA3 | rank order of catalytic efficiency across isoforms ([9]; EphA3 and five other EPH kinases, Supplemental Table S2): EphA3>EphA5≅EphB3>>EphA7≅EphB4>>EphB2 | selectivity for EphA3 over other EPH kinases ([9]; in words): mildly to strongly selective for EphA3 | catalytic efficiency (EphA7) [10]: lower catalytic efficiencies

From PMC2865185 (The FEBS journal, 2009)
